Laboratory results from ChEMBL document CHEMBL4823317, “Synthesis, in vitro cytotoxicity and biological evaluation of twenty novel 1,3-benzenedisulfonyl piperazines as antiplatelet agents” (Bioorg Med Chem, 2021).

Columns and labels:
Blood [1] = experiment: Anti-platelet aggregation activity in rabbit venous blood assessed as inhibition of ADP-induced aggregation at 1.3 uM pre-treated for 2 mins followed by ADP addition by Born turbidimetric method relative to control; type: functional; settings: Oryctolagus cuniculus
Method in brief: (§1)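 Platelet-rich plasma from male rabbit (2–3 kg) ear-vein blood, citrate anticoagulated (3.8%, 9:1), spun 1000 rpm 10 min at room temperature; platelet-poor plasma (3000 rpm 10 min) as blank. Compound at 1.3 µM, from DMSO solution (DMSO 0.5% v/v vehicle control), preincubated 2 min in PRP before inducer. Inhibition% = (1 − D/S) × 100, where S is aggregation with solvent.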

Blood [2] = experiment: Anti-platelet aggregation activity in rabbit venous blood assessed as inhibition of arachidonic acid-induced aggregation at 1.3 uM pre-treated for 2 mins followed by ADP addition by Born turbidimetric method relative to control; type: functional; settings: Oryctolagus cuniculus; method in brief: as §1
Blood [3] = experiment: Anti-platelet aggregation activity in rabbit venous blood assessed as inhibition of collagen-induced aggregation at 1.3 uM pre-treated for 2 mins followed by ADP addition by Born turbidimetric method relative to control; type: functional; settings: Oryctolagus cuniculus; method in brief: as §1
[4] = Cytotoxicity against mouse L929 cells assessed as cell survival at 100 uM incubated for 48 hrs by CCK-8 assay relative to control; type: cell-based; settings: read-out: Activity
Method in brief: (§2)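 L929 mouse fibroblasts seeded at 10,000 cells/well in RPMI-1640 and allowed to attach 24 h at 37 °C. Compounds then added at 10 and 100 µM for 48 h at 37 °C. Medium replaced with fresh medium, CCK-8 added, 30 min further incubation, absorbance read at 450 nm. Viability = Abs(test)/Abs(control) × 100%.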

[5] = Cytotoxicity against mouse L929 cells assessed as cell survival at 10 uM incubated for 48 hrs by CCK-8 assay relative to control; type: cell-based; settings: read-out: Activity; method in brief: as §2
Blood [6] = experiment: Anti-platelet aggregation activity in rabbit venous blood assessed as inhibition of ADP-induced aggregation pre-treated for 2 mins followed by ADP addition by Born turbidimetric method; type: functional, tissue-based; settings: Oryctolagus cuniculus
Method in brief: (§3)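 Rabbit PRP Born turbidimetry with the same 2 min compound preincubation. ADP or arachidonic acid as inducer. Compounds tested at 1.3, 0.65 and 0.325 µM. Inhibition% = (1 − D/S) × 100 versus the solvent control, and IC50 calculated from these inhibition rates.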

Blood [7] = experiment: Anti-platelet aggregation activity in rabbit venous blood assessed as inhibition of arachidonic acid-induced aggregation pre-treated for 2 mins followed by ADP addition by Born turbidimetric method; type: functional, tissue-based; settings: Oryctolagus cuniculus; method in brief: as §3

Compound	IC50 (Blood [6])	IC50 (Blood [7])	inhibition at 1.3 µM (Blood [1])	inhibition at 1.3 µM (Blood [2])	inhibition at 1.3 µM (Blood [3])	viability at 48 h, 100 µM [4]	viability at 48 h, 10 µM [5]
COc1ccc(S(=O)(=O)N2CCN(c3ccccc3)CC2)cc1S(=O)(=O)N1CCN(c2ccccc2)CC1			27.9%	15.7%	20.4%		
CCOc1ccc(S(=O)(=O)N2CCN(c3ccccc3F)CC2)cc1S(=O)(=O)N1CCN(c2ccccc2F)CC1			21%	25.8%	50.3%	3.7%	70.4%
CC(=O)Oc1ccccc1C(=O)O [ASPIRIN]	440 nM	430 nM	46.3%	38.5%	49.1%		
CCOc1ccc(S(=O)(=O)N2CCN(C(C)C)CC2)cc1S(=O)(=O)N1CCN(C(C)C)CC1	800 nM		36.4%	24.9%	39%		
CCOc1ccc(S(=O)(=O)N2CCN(CC)CC2)cc1S(=O)(=O)N1CCN(CC)CC1			28.8%	29.9%	41.7%		
COc1ccc(S(=O)(=O)N2CCN(C(C)C)CC2)cc1S(=O)(=O)N1CCN(C(C)C)CC1			28.4%	27.1%	49.4%		
CCN1CCN(S(=O)(=O)c2ccc(OC)c(S(=O)(=O)N3CCN(CC)CC3)c2)CC1			24.3%	22.4%	42.6%		
CCOc1ccc(S(=O)(=O)N2CCN(C)CC2)cc1S(=O)(=O)N1CCN(C)CC1			24.5%	18.1%	29.5%		
CCOc1ccc(S(=O)(=O)N2CCN(c3ccccc3OC)CC2)cc1S(=O)(=O)N1CCN(c2ccccc2OC)CC1			25.5%	23.1%	25.2%		
COc1ccccc1N1CCN(S(=O)(=O)c2ccc(OC)c(S(=O)(=O)N3CCN(c4ccccc4OC)CC3)c2)CC1			28.7%	28.1%	27.6%		
CCOc1ccc(S(=O)(=O)N2CCN(Cc3ccccc3)CC2)cc1S(=O)(=O)N1CCN(Cc2ccccc2)CC1			24%	20.1%	49.8%	22.2%	55.6%
COc1ccc(C(=O)NCc2cccnc2)cc1C(=O)NCc1cccnc1 [PICOTAMIDE]	470 nM	340 nM	45.5%	37.1%	49.2%		

Now from value to molecule, other results behind:

IC50 (Blood [6])	IC50 (Blood [7])	Compound	inhibition at 1.3 µM (Blood [1])	inhibition at 1.3 µM (Blood [2])	inhibition at 1.3 µM (Blood [3])	viability at 48 h, 100 µM [4]	viability at 48 h, 10 µM [5]
980 nM		COc1ccc(S(=O)(=O)N2CCN(C)CC2)cc1S(=O)(=O)N1CCN(C)CC1	38.2%	29.5%	52.6%	33.3%	77.8%
910 nM		CCOc1ccc(S(=O)(=O)N2CCN(c3ccccc3)CC2)cc1S(=O)(=O)N1CCN(c2ccccc2)CC1	40.1%	23.6%	26.9%		
	480 nM	COc1ccc(S(=O)(=O)N2CCN(c3ccccc3F)CC2)cc1S(=O)(=O)N1CCN(c2ccccc2F)CC1	28%	40.6%	28.8%	66.7%	77.8%
450 nM	430 nM	CCOc1ccc(S(=O)(=O)N2CCN(c3cccc(C)c3)CC2)cc1S(=O)(=O)N1CCN(c2cccc(C)c2)CC1	50.3%	34.8%	48.8%	33.3%	56.6%
	680 nM	COc1ccc(S(=O)(=O)N2CCN(c3ccc(C)cc3)CC2)cc1S(=O)(=O)N1CCN(c2ccc(C)cc2)CC1	30.4%	34.1%	32.6%		
	710 nM	COc1ccc(S(=O)(=O)N2CCN(c3cccc(C)c3)CC2)cc1S(=O)(=O)N1CCN(c2cccc(C)c2)CC1	21.1%	33.7%	54.2%	66.7%	85.2%
	650 nM	CCOc1ccc(S(=O)(=O)N2CCN(c3ccccc3C)CC2)cc1S(=O)(=O)N1CCN(c2ccccc2C)CC1	28.9%	33.1%	41.6%		
950 nM	360 nM	COc1ccc(S(=O)(=O)N2CCN(c3ccccc3C)CC2)cc1S(=O)(=O)N1CCN(c2ccccc2C)CC1	38.9%	36.9%	32.1%		
720 nM	260 nM	CCOc1ccc(S(=O)(=O)N2CCN(c3ccc(C)cc3)CC2)cc1S(=O)(=O)N1CCN(c2ccc(C)cc2)CC1	43.6%	43%	28.5%	7.4%	51.8%
1150 nM	330 nM	COc1ccc(S(=O)(=O)N2CCN(Cc3ccccc3)CC2)cc1S(=O)(=O)N1CCN(Cc2ccccc2)CC1	33.2%	38.5%	22.8%	22.2%	55.6%
